M1 ag = human M1 muscarinic receptor agonism; P11229; CHO-K1 hM1, Fluo-8 calcium fluorescence, agonist mode; 0% DMSO, 100% acetylcholine EC100; activation, % at 3 µM; 360,000 tested, 0.33% active;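 active = activation above the run's mean compound activation plus 3 SD, cut at about 16% in these data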;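 note: peak over basal fluorescence ratio within a 140 s kinetic read after compound addition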
Target sequence (P11229 whole entry, looked up): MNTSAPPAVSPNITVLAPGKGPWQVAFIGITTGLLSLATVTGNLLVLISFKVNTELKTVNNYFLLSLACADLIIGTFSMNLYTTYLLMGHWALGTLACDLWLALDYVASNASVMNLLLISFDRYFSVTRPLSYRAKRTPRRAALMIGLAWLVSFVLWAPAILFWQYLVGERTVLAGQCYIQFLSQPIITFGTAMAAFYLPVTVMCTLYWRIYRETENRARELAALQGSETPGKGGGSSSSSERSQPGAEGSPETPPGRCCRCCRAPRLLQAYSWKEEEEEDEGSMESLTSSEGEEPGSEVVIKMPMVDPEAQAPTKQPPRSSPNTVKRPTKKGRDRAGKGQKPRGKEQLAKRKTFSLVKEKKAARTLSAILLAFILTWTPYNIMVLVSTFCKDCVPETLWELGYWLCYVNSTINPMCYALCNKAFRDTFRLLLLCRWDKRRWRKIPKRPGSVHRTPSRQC
CHRM1 antagonist = antagonists of human M1 muscarinic receptor; inhibition, % at 3 µM; P11229; CHO-K1 hM1, Fluo-8 calcium fluorescence, ACh EC80 antagonist; 360,000 tested, 1.3% active;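 active = percent inhibition above its own plate's cutoff, namely the mean of that plate's compound wells plus 3 SD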;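 note: peak over basal fluorescence ratio during 140 s after agonist addition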
M5 antag = antagonists of human muscarinic M5 receptor (CHRM5); CHO-hM5 cells, Fluo-8 calcium fluorescence, ACh EC80; inhibition, % at 3 µM; P08912; AID 624040; 360,000 tested, 0.59% active;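 active = inhibition above a per-plate cutoff, the mean of that plate's test compounds plus 3 SD, cut at about 27% in these data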
M1 PAM = positive allosteric modulators of human M1 muscarinic receptor. 360,000 tested, 0.088% active. P11229. activation, % at 3 µM. CHO-K1 hM1, Fluo-8 calcium fluorescence, ACh EC20; 0% = ACh EC20, 100% = maximal ACh; in the data active = activation above about 19%, passing the limit was not always enough
CHRM5 agonist = CHRM5 agonism in calcium assay; AID 624037; activation, % at 3 µM; P08912; 360,000 tested, 0.19% active; CHO-K1 hM5 cells, Fluo-8 calcium fluorescence; 0% DMSO wells, 100% maximal acetylcholine response;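 active = activation above the run's mean over test compounds plus 3 SD, cut at about 23% in these data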;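 note: signal is peak over basal fluorescence ratio across the kinetic read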
CHRM5 PAM = positive allosteric modulators of human muscarinic M5 receptor | 360,000 tested, 0.3% active | AID 624038 | P08912 | CHO-K1 hM5, Fluo-8 calcium, ACh EC20 PAM; 0% = ACh EC20, 100% = ACh EC100 | activation, % at 3 µM;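 active = activation above the run cutoff, the mean activation of all test compounds plus 3 SD, cut at about 18% in these data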
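Replicates: One well per compound, no replicates | System: Human M5 receptor in CHO-K1 cells | Benchmarks: Low control EC20 acetylcholine (0%), high control EC100 acetylcholine (100%) | Probe or stimulus: Acetylcholine, EC20 level | Times: Fluo-8 loading 80 min at 37 °C plus 30 min room temperature | Signal: Intracellular calcium via Fluo-8 fluorescence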
Each line names hits and unclear results; the compound was inactive in the other large screens. The list is not random: actives were taken first. Their share in the collection is about 2.1%.

COC1=CCC2([N+](=O)[O-])CN(CCO)CC1([N+](=O)[O-])C2 (configuration not stated)	CHRM5 PAM 19
Cc1cc(=O)oc2c(C)c(OCC(=O)NC3CC(C)(C)NC(C)(C)C3)ccc12	none
COc1ccc(NC(=O)c2ccco2)cc1NC(=O)c1ccco1	none
COc1ccc(S(=O)(=O)NC2CCSc3ccccc32)cc1NC(C)=O (configuration not stated)	none
Cn1c(-c2ccc3c(c2)OCO3)cnc1NCc1ccccc1	none
Cc1cccc(NC(=O)CSCc2nc3c(nnn3Cc3ccc(F)cc3)c(=O)[nH]2)c1C	none
COc1ccc(C(=O)NNC(=O)CSc2nnnn2C)cc1	CHRM5 PAM 19.3
CN(C)c1ccc(/C=C/c2ccc3c4ccccc4ccc3[n+]2-c2ccccc2)cc1	CHRM1 antagonist 64.5, M5 antag 43.2
Cc1c(N=C(N)/N=C(\N)Nc2ccc(Br)cc2)c(=O)n(-c2ccccc2)n1C	none
COc1cccc(CN2CCCC(C(=O)Nc3ccc(-c4cscn4)cc3)C2)c1 (configuration not stated)	CHRM1 antagonist 35
Cn1c(CN2CCCC2)nc2cc(NC(=O)COc3ccc([N+](=O)[O-])cc3)ccc21	none
CCOC(=O)[C@]12CCC=C1N(Cc1ccc3c(c1)OCO3)C(=O)[C@H](CC(=O)NCc1cccc3ccccc13)C2	none (no result: M1 ag, CHRM1 antagonist, M1 PAM)
CCN(CC)c1ccc(C2C(C(=O)OCCOC(C)C)=C(C)NC3=C2C(=O)CCC3)cc1 (configuration not stated)	CHRM1 antagonist 90
Clc1cnc(N/N=C/c2cccs2)c(Cl)c1	none
COc1ccc(CCNC(=S)Nc2ccccc2)cc1	none
COc1ccc(/C=C2\CC/C(=C\c3ccc(OC)c(OC)c3)C2=O)cc1OC	none
O=C(Nc1nc(-c2ccccc2)cs1)c1ccc(N2CCOCC2)c([N+](=O)[O-])c1	M5 antag 30.1
CC(=O)N1CC(c2ccccc2)C(c2ccc(Cl)cc2)=N1 (configuration not stated)	none
CN1CCN(Cc2cn[nH]c2-c2ccc(F)cc2F)[C@@H](c2ccccc2)C1	M1 ag 46.4, CHRM1 antagonist 21.3
CCCCOc1ccc(Cc2c(O)nc(SC)[nH]c2=O)cc1	M5 antag 29.7, CHRM5 PAM 51.3
CCOc1ccc(C(=O)Cn2cnc3ccccc3c2=O)cc1	CHRM1 antagonist 28.5
COc1cccc(-c2c(C(=O)N/N=C/c3cccs3)nnn2-c2nonc2N)c1	M1 ag 44.1, CHRM5 agonist 30.6
CO/N=C/c1ccc(N2CCN(C(=O)c3ccc(F)cc3)CC2)c([N+](=O)[O-])c1	none
Cc1cc(CN(Nc2ccccc2)c2ccccc2)cc(C)n1	none
Cc1noc(-c2ccccc2)c1NC(=O)Nc1ccccc1	none
CCc1nc2ccccc2c(C(=O)OCC(=O)Nc2cccc(S(=O)(=O)N3CCOCC3)c2)c1C	CHRM1 antagonist 27.9
CCOC(=O)N1CCC(N2C(=O)c3ccc(C(=O)O)cc3C2=O)CC1	CHRM5 PAM 21
CCOC(=O)c1ccc(N2CCN(c3ccccc3F)CC2)c(NC(=O)Nc2cccc(OC)c2)c1	CHRM1 antagonist 32, M5 antag 45
Cc1ccc(S(=O)(=O)N2CCOCC2)cc1NC(=O)COc1ccc(C(=O)c2ccccc2)cc1	CHRM1 antagonist 36.7
CC/C(CC(C)(C)c1ccccc1)=N\O	none
CN(C)CC/C=C1\c2ccccc2Sc2ccc(Cl)cc21	CHRM1 antagonist 100, M5 antag 100
CC(=O)c1c(N)c(C#N)c(C)n1-c1ccc(Br)cc1	M5 antag 27, CHRM5 PAM 35
CCOC(=O)C1CCCN(C(=O)Cn2nc(C)n3c(cc4c(OC)cccc43)c2=O)C1 (configuration not stated)	M1 ag 21
CC(=O)Nc1csc2ccccc12	none
Cc1nc2ccc(NS(=O)(=O)c3ccc(F)c(F)c3)cc2s1	none
COc1cc(Cl)ccc1OCc1cc(C(=O)N2CCCC(OC)C2)no1 (configuration not stated)	M5 antag 28.7
Cc1ccc(OCC(=O)NNC(=S)NC(=O)C2CCCCC2)c(C)c1	M1 ag 20.2
CN(C)CC/C=C1/c2ccc(F)cc2Sc2ccc(Cl)cc21	CHRM1 antagonist 100, M5 antag 99
CN(C)CCOCCOc1ccc(Cl)cc1C(C)(C)C	none
CCC(C)NCCCOc1cc(Cl)ccc1Cl (configuration not stated)	CHRM1 antagonist 33
CC(C)N1CCN(c2ccncc2S(=O)(=O)N2CCN(C)CC2)CC1	CHRM1 antagonist 47
C/C(=N\NC(=O)C(c1ccccc1)c1ccccc1)c1ccc(O)cc1	M1 PAM 31.4
Nc1cc(=O)[nH]c(SCC(=O)Nc2ncc(C(F)(F)F)cc2Cl)n1	none
Cc1ccc(OCC(O)CN2CCN(CC(O)COc3ccc(C)cc3)CC2)cc1 (configuration not stated)	none
O=C(N/N=C/C1C(c2ccccc2)C1(Cl)Cl)c1cccc(Cl)c1 (configuration not stated)	none
CCOC(=O)c1ccc(NC(=O)N2CCN(c3ccccn3)CC2)cc1	none
O=S1(=O)CCC(NC(=S)NC2CCS(=O)(=O)C2)C1 (configuration not stated)	none
Cc1cnc(CNC(=O)c2ccc3oc(C(C)C)nc3c2)[nH]1	none
O=C(NCCCN1CCc2ccccc2C1)Nc1ccc(Br)cc1	CHRM1 antagonist 44
CCOC(=O)c1c(C)[nH]c(C(=O)CSc2ccccc2)c1C	none
Cc1ccc(S(=O)(=O)Nc2ccc3nc(C)sc3c2)cc1	M5 antag 30.1
C=CCc1cccc(CNc2cnc3ccccc3c2)c1O	CHRM1 antagonist 40.4
Cc1csc(=O)n1CC(=O)Nc1ccc(Cl)c(Cl)c1	none
CC(=O)Nc1nc2cc3c(cc2s1)OCO3	CHRM5 agonist 38.4
COc1cccc(-n2c(SCC(=O)NC3CC3)nc3ccccc3c2=O)c1	none
O=C(NN1C(=O)C2C(c3ccccc3)C=CC(c3ccccc3)C2C1=O)c1ccccc1 (configuration not stated)	CHRM1 antagonist 46.1
COc1ccccc1C(=O)Nc1ccc2c(C)cc(=O)oc2c1	none
COc1ccccc1N1CCN(C(=O)c2oc3c(c2C)C(=O)CC(C)(C)C3)CC1	M5 antag 29.5
CCCCNC(=O)c1ccc2nc(CC)c(N(CCC(C)C)CCN(C)C)n2c1	M1 ag 22.2
CCCc1ncc(C(O)(c2ccccc2)c2ccc(C)cc2)n1C (configuration not stated)	CHRM1 antagonist 94.6, M5 antag 73.2
OCC1(CCc2ccccc2)CCN(C/C=C/c2ccccc2)CC1	none

Assay outcomes (PubChem BioAssay)
